In ChEMBL document CHEMBL1154610, “Discovery and preclinical evaluation of [4-[[1-(3-fluorophenyl)methyl]-1H-indazol-5-ylamino]-5-methylpyrrolo[2,1-f][1,2,4]triazin-6-yl]carbamic acid, (3S)-3-morpholinylmethyl ester (BMS-599626), a selective and orally efficacious inhibitor of human epidermal growth factor receptor 1 and 2 kinases” (J Med Chem, 2009):

Legend:
[1] = target: Epidermal growth factor receptor (Homo sapiens, UniProt P00533); experiment: Inhibition of human recombinant HER1 expressed in Sf9 cells by liquid scintillation counting
[2] = target: Receptor tyrosine-protein kinase erbB-2 (Homo sapiens, UniProt P04626); experiment: Inhibition of human recombinant HER2 expressed in Sf9 cells by liquid scintillation counting
BT-474 = experiment: Antiproliferative activity against human BT474 cells after 72 hrs by MTT assay; type: functional, cell-based; conditions: BT-474, 72 h
Method in brief: (§1)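 Cell proliferation IC50 reported as the mean of three independent determinations. BT474 is a breast line (HER2+++/HER1+); A2780 serves as a HER-independent control.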

NCI-N87 [3] = experiment: Antiproliferative activity against human NCI-N87 cells after 72 hrs by MTT assay; type: functional, cell-based; conditions: NCI-N87, 72 h
[4] = Antiproliferative activity against mouse SAL2 cells after 72 hrs by MTT assay; type: functional, cell-based; conditions: SAL2, 72 h
A2780 = experiment: Antiproliferative activity against human A2780 cells after 72 hrs by MTT assay; type: functional, cell-based; conditions: A2780, 72 h; method in brief: as §1
[5] = AUC (0 to 4 hrs) in BALB/c mouse at 50 mg/kg, po; type: ADME, organism-based; design: time < 4 hr, dose 50 mg/kg, route oral; conditions: plasma
[6] = Cmax in BALB/c mouse at 50 mg/kg, po; type: ADME, organism-based; design: dose 50 mg/kg, route oral; conditions: in vivo
Mus musculus = experiment: Plasma concentration in BALB/c mouse at 50 mg/kg, po; type: ADME, organism-based; design: dose 50 mg/kg, route oral; conditions: in vivo
Method in brief: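 Compound given orally at 50 mg/kg as a solution in PEG400/Tween80/water (40:10:50) to three Balb/C mice. Plasma sampled over 4 h after dosing; AUC(0-4h), Cmax and 4 h concentration reported.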

[7] = Metabolic stability in mouse liver microsomes assessed per mg of protein at 10 uM after 10 mins; type: ADME, Microsome
Method in brief: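 Mouse liver microsomes incubated with compound at 10 µM for 10 min; metabolic rate expressed as nmol/min/mg protein.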

[8] = Intrinsic permeability in human Caco-2 cells; type: ADME, cell-based; conditions: read-out: permeability
[9] = Volume of distribution at steady state in mouse at 25 mg/kg, iv; type: ADME, organism-based; design: dose 25 mg/kg, route intravenous; conditions: in vivo, read-out: Vdss
Method in brief: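 Mouse PK, average of three animals. Solution formulation in PG/Tween80/water (40:10:50), given orally at 120 mg/kg or iv at 25 mg/kg. Tmax taken from the oral arm; Vss taken from the iv arm.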

[10] = Cmax in rat at 10 mg/kg, po; type: ADME, organism-based; design: dose 10 mg/kg, route oral; conditions: in vivo
[11] = Half life in rat plasma at 10 mg/kg, po; type: ADME, organism-based; design: dose 10 mg/kg, route oral
[12] = Clearance in rat at 2.5 mg/kg, iv; type: ADME, organism-based; design: dose 2.5 mg/kg, route intravenous; conditions: in vivo
[13] = Oral bioavailability in rat at 10 mg/kg; type: ADME, organism-based; conditions: in vivo
[14] = Cmax in dog at 25 mg/kg, po; type: ADME, organism-based, Canis lupus familiaris; design: dose 25 mg/kg, route oral; conditions: in vivo
[15] = AUC (0 to 24 hrs) in dog at 25 mg/kg, po; type: ADME, organism-based, Canis lupus familiaris; design: time < 24 hr, dose 25 mg/kg, route oral; conditions: plasma
[16] = Half life in dog plasma at 25 mg/kg, po; type: ADME, organism-based, Canis lupus familiaris; design: dose 25 mg/kg, route oral
[17] = Mean residence time in dog at 1.5 mg/kg, iv; type: ADME, organism-based, Canis lupus familiaris; design: dose 1.5 mg/kg, route intravenous; conditions: in vivo
[18] = Clearance in dog at 1.5 mg/kg, iv; type: ADME, organism-based, Canis lupus familiaris; design: dose 1.5 mg/kg, route intravenous; conditions: in vivo
[19] = Volume of distribution at steady state in dog at 1.5 mg/kg, iv; type: ADME, organism-based, Canis lupus familiaris; design: dose 1.5 mg/kg, route intravenous; conditions: in vivo, read-out: Vdss
Method in brief: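 Dog PK, average of two animals. Compound dosed as a PEG400/Tween80/water (50:0.1:50) solution, orally at 25 mg/kg and iv at 1.5 mg/kg. Oral data give Tmax; iv data give Vss.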

[20] = Oral bioavailability in dog at 25 mg/kg; type: ADME, organism-based, Canis lupus familiaris; conditions: in vivo
[21] = AUC (0 to 24 hrs) in cynomolgus monkey at 5 mg/kg, po; type: ADME, organism-based, Macaca fascicularis; design: time < 24 hr, dose 5 mg/kg, route oral; conditions: plasma
Method in brief: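 Monkeys were dosed orally at 5 mg/kg as a solution in PEG400/Tween80/water (50:0.1:50).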

[22] = Volume of distribution at steady state in cynomolgus monkey at 5 mg/kg, iv; type: ADME, organism-based, Macaca fascicularis; design: dose 5 mg/kg, route intravenous; conditions: in vivo, read-out: Vdss
Method in brief: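 Monkey PK, mean of two animals. Compound given as a solution in PEG400/Tween80/water (50:0.1:50), 5 mg/kg both orally and iv. Tmax from the oral route; steady-state volume of distribution from the iv route.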

[23] = Oral bioavailability in cynomolgus monkey at 5 mg/kg; type: ADME, organism-based, Macaca fascicularis; conditions: in vivo
[24] = target: Receptor tyrosine-protein kinase erbB-4 (Homo sapiens, UniProt Q15303); experiment: Inhibition of human recombinant HER4 expressed in Sf9 cells by liquid scintillation counting
L2987 = experiment: Antitumor activity against human L2987 cells xenografted in athymic mouse at 180 mg/kg, po qd for 14 days; type: functional; conditions: L2987, 336 h, read-out: TGI
Method in brief: (§2)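 Xenograft-bearing mice dosed orally once daily in propylene glycol/Tween80/water (40:10:50). TGI taken as percent tumor growth inhibition during treatment; significance from mean tumor weight at end of treatment; body weight loss and morbidity monitored.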

[25] = Antitumor activity against human KPL4 cells xenografted in athymic mouse at 60 mg/kg, po qd for 21 days; type: functional; conditions: KPL4, 504 h, read-out: TGI; method in brief: as §2
[26] = Antitumor activity against human KPL4 cells xenografted in athymic mouse at 180 mg/kg, po qd for 21 days; type: functional; conditions: KPL4, 504 h, read-out: TGI; method in brief: as §2
NCI-N87 [27] = experiment: Antitumor activity against human NCI-N87 cells xenografted in athymic mouse at 60 mg/kg, po qd for 21 days; type: functional; conditions: NCI-N87, 504 h, read-out: TGI; method in brief: as §2
NCI-N87 [28] = experiment: Antitumor activity against human NCI-N87 cells xenografted in athymic mouse at 120 mg/kg, po qd for 21 days; type: functional; conditions: NCI-N87, 504 h, read-out: TGI; method in brief: as §2
NCI-N87 [29] = experiment: Antitumor activity against human NCI-N87 cells xenografted in athymic mouse at 180 mg/kg, po qd for 21 days; type: functional; conditions: NCI-N87, 504 h, read-out: TGI; method in brief: as §2
Cytochrome P450 1A2 = target: T1, Cytochrome P450 1A2 (Homo sapiens, UniProt P05177); experiment: Inhibition of human CYP1A2; type: ADME
T1 sequence (P05177 whole entry): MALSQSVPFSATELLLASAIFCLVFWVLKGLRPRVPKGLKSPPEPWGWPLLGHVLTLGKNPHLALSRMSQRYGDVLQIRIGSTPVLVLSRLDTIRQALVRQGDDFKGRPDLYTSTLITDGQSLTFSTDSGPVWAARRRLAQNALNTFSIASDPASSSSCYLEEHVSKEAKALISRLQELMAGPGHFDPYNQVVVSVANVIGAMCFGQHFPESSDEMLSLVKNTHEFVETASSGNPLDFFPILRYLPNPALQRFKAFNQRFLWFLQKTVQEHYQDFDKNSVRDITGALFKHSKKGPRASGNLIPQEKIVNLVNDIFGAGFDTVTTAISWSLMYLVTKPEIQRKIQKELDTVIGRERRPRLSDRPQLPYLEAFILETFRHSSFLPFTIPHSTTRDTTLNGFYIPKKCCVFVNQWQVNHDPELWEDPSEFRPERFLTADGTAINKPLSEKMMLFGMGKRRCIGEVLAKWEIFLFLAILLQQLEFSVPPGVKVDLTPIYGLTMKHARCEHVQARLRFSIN

[30] = Protein binding in mouse plasma at 10 uM by equilibrium dialysis; type: ADME, cell-free; conditions: read-out: PPB (converted)
[31] = Effect on action potential parameters in rabbit purkinje fiber up to 30 uM; type: ADME, tissue-based, Oryctolagus cuniculus

Sequence of Receptor tyrosine-protein kinase erbB-4 (Q15303 whole entry): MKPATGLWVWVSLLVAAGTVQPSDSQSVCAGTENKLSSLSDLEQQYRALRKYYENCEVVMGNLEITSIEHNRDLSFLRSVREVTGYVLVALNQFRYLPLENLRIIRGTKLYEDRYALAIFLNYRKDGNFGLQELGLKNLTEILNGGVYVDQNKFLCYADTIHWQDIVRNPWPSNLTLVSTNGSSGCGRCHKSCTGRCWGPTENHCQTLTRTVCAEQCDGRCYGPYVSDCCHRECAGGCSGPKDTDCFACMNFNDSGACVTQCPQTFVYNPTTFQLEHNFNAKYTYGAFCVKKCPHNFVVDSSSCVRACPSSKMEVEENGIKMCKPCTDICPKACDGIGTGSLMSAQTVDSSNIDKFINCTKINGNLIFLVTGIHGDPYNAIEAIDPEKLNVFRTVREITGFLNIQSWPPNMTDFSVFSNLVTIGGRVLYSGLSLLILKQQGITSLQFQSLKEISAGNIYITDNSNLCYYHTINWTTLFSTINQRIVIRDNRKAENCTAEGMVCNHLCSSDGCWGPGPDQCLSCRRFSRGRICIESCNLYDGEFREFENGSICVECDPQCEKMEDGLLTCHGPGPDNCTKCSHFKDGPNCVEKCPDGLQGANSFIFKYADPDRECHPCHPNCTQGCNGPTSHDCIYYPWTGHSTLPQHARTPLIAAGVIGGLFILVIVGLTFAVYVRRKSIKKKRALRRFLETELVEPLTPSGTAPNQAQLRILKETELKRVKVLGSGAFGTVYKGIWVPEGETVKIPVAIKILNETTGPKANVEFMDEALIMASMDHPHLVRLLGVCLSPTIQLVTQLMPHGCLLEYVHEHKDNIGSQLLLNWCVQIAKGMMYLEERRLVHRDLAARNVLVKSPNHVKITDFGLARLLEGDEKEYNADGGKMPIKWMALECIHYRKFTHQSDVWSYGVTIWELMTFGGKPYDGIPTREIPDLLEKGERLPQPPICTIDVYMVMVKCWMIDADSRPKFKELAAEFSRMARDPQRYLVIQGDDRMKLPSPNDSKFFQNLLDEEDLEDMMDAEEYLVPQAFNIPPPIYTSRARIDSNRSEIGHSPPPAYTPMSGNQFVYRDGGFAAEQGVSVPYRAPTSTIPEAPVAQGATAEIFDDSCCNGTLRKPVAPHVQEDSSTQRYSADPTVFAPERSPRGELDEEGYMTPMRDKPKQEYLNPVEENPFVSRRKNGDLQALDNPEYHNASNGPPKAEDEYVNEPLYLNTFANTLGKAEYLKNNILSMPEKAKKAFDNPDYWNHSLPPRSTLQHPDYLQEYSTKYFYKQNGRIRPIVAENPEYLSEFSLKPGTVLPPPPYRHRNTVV
Sequence of Receptor tyrosine-protein kinase erbB-2 (P04626 whole entry): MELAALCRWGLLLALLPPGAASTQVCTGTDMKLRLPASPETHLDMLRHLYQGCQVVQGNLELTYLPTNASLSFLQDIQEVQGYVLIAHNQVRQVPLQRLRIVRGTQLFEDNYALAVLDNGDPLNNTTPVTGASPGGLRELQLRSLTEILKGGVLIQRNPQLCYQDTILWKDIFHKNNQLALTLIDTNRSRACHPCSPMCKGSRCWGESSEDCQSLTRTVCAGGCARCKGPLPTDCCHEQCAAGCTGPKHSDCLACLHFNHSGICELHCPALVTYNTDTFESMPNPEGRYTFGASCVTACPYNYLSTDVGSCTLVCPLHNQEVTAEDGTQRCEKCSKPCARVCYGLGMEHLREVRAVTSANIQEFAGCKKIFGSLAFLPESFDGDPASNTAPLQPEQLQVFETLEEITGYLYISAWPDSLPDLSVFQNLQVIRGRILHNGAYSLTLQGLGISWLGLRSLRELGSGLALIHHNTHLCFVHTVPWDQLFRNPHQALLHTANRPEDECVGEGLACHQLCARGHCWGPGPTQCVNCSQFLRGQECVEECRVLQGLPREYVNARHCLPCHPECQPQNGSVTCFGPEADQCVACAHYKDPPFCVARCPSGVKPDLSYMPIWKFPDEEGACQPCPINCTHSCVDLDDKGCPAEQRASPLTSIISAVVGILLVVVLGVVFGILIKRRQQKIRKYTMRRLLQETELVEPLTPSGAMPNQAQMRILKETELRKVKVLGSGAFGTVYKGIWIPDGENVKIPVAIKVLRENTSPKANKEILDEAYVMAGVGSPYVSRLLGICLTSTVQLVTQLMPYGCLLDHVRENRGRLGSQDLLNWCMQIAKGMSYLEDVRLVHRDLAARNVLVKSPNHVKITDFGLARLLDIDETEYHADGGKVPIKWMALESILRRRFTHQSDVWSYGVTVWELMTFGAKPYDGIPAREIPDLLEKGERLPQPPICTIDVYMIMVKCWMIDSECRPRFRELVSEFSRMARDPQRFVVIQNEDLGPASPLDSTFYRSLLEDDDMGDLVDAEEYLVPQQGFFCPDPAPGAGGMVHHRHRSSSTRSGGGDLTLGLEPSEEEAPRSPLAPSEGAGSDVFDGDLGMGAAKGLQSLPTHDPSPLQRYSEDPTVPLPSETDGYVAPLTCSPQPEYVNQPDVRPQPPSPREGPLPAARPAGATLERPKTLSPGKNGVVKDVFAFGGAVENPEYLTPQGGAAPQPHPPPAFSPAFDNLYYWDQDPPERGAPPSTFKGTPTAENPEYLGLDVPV
Sequence of Epidermal growth factor receptor (P00533 whole entry): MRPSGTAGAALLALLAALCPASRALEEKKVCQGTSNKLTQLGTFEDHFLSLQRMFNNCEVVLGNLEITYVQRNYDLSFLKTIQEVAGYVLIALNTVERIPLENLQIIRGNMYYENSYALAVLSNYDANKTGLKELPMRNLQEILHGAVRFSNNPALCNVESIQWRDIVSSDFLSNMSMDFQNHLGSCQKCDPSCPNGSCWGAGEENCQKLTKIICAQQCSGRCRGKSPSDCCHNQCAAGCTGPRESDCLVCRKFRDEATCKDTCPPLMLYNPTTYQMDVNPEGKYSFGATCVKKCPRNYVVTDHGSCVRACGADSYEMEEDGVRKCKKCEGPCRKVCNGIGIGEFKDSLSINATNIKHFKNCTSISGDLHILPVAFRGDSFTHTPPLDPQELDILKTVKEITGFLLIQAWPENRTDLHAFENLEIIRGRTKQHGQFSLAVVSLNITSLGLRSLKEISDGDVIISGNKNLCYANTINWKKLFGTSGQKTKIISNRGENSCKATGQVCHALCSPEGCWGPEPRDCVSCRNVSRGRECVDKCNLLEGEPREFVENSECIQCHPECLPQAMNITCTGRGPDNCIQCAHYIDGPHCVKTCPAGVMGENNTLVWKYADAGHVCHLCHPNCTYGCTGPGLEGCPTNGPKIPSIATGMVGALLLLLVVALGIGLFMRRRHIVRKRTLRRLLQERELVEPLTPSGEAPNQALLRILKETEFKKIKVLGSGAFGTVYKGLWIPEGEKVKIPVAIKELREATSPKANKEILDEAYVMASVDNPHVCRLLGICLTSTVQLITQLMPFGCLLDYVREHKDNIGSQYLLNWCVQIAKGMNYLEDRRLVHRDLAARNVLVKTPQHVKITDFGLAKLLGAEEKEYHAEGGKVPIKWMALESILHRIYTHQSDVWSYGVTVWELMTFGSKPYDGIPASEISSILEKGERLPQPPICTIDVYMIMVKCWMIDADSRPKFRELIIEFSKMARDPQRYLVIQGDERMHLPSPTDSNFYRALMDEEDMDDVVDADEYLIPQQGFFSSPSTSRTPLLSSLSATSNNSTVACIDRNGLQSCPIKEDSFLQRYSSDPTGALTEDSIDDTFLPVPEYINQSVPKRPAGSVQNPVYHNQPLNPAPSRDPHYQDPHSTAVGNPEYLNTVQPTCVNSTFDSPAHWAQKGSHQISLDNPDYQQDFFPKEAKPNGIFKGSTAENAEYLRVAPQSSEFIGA

Compound: Cc1c(NC(=O)OC[C@@H]2COCCN2)cn2ncnc(Nc3ccc4c(cnn4Cc4cccc(F)c4)c3)c12 [AC-480]
- IC50 [1]: 32 nM
- IC50 [2]: 22 nM
- IC50 (BT-474): 310 nM
- IC50 (NCI-N87 [3]): 450 nM
- IC50 [4]: 240 nM
- IC50 (A2780): > 10000 nM
- AUC(0-t) at 4 h [5]: 13.3 µM·h
- Cmax [6]: 4100 nM
- concentration (Mus musculus): 4100 nM
- Stability [7]: 0.02 nmol/min
- Papp [8]: 21.4 ×10⁻⁶ cm/s
- Vd [9]: 4.7 L/kg
- Cmax [10]: 600 nM
- half-life [11]: 2.8 h
- clearance [12]: 41.6 mL/min/kg
- bioavailability [13]: 40%
- Cmax [14]: 1200 nM
- AUC(0-t) at 24 h [15]: 14 µM·h
- half-life [16]: 7.2 h
- MRT [17]: 6.9 h
- clearance [18]: 24.8 mL/min/kg
- Vd [19]: 10.1 L/kg
- bioavailability [20]: 49%
- AUC(0-t) at 24 h [21]: 3.6 µM·h
- Vd [22]: 4 L/kg
- bioavailability [23]: 31%
- IC50 [24]: 190 nM
- inhibition in vivo at 180 mg/kg (L2987): 99%
- inhibition in vivo at 60 mg/kg [25]: 61%
- inhibition in vivo at 180 mg/kg [26]: 129%
- inhibition in vivo at 60 mg/kg (NCI-N87 [27]): 39%
- inhibition in vivo at 120 mg/kg (NCI-N87 [28]): 81%
- inhibition in vivo at 180 mg/kg (NCI-N87 [29]): 71%
- IC50 (Cytochrome P450 1A2): > 40000 nM
- fraction unbound at 10 µM [30]: 0.017
- Activity [31]: Non-toxic
